MEKK2 WT-MEK5 – raises or lowers MEK5 binding to wildtype human MEKK2 PB1 domain; Q9Y2U5; bead flow cytometry, Alexa488-MEK5 binding to MEKK2 WT; actives lie on both sides; binding response (% of control), % at 10 µM; 1.1% of 290,000 active; in the data active means binding response below about 67% or above about 130%
Apaf-1 inh – human Apaf-1 inhibition; O14727; reconstituted apoptosome caspase-3 activity, DEVD-Rh110 fluorescence; inhibition, % at 20 µM; 0.71% of 330,000 active; AID 489030; active means inhibition of at least 40% at 20 µM;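 further: plate controls were DMSO wells for no effect and DEVD-CHO caspase inhibitor wells for full effect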
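Assay system: Apoptosome proteins | Medium: pH 7.5 Hepes buffer with CHAPS, BSA, DTT | Also added: Cytochrome c and DEVD-Rh110 substrate | Times: 30 min plus 50 min, RT | Detection: Rhodamine 110 fluorescence at Ex 480/Em 540 nm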
UBC13 inh – human UBC13 polyubiquitination inhibition; P61088; UBC13 polyubiquitin chain formation, TR-FRET; inhibition, % at 20 µM; 0.47% of 330,000 active; AID 485273; in the data active means inhibition above about 45%, passing the limit was not always enough
MEKK2mut PB1 HTS – signal of MEK5 binding to mutant human MEKK2 PB1 domain; bead flow cytometry, Alexa488-MEK5 binding to MEKK2 mutant; percent response, % at 10 µM; 0.35% of 290,000 active; AID 1530; in the data active means percent response above about 24%, passing the limit was not always enough
Pemphigus Ab inh – human desmoglein-3 autoantibody binding inhibition | DSG3-coupled beads, scFv-anti-DSG3-GFP binding, flow cytometry; hits give low values | binding (percent of control), % at 10 µM | 0.48% of 310,000 active | AID 588358;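 active means binding more than 3 SD below its plate's average and above zero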;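 further: hits lower antibody fragment binding to DSG3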
Target sequence (P32926 whole entry, looked up, the tested form may be a part): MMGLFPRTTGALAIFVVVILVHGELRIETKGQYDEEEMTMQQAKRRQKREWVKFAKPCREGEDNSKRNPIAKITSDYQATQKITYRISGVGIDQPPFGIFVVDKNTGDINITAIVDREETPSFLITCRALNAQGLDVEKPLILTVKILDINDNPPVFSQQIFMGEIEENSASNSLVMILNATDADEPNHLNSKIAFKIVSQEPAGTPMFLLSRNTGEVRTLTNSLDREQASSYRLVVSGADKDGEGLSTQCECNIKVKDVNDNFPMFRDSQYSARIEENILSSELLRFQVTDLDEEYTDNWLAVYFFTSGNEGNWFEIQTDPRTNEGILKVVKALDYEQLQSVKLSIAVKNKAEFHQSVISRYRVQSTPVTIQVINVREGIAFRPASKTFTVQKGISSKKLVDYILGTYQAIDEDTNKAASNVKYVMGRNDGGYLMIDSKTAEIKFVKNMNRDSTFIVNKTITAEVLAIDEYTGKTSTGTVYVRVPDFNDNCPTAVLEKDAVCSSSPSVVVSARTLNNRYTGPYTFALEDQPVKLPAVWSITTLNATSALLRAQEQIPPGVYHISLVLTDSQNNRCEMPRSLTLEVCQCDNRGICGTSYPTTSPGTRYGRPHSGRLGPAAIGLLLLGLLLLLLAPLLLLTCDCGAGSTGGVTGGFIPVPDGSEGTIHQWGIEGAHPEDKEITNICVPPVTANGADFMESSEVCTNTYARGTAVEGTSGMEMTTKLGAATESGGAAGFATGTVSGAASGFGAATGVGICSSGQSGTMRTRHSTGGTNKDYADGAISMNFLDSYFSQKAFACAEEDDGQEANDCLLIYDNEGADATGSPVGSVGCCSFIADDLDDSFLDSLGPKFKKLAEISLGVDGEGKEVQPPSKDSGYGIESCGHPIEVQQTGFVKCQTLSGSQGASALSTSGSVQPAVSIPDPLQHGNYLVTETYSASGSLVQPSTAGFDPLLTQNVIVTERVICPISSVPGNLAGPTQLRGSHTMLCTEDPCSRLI
MEKK3 PB1 HTS – modulators (inhibitors or enhancers) of MEK5 binding to human MEKK3 PB1 domain. Q99759. bead-based flow cytometry, Alexa488-MEK5 binding to MEKK3; actives lie on both sides; 0 = blocked by unlabeled MEK5, 100 = vehicle. binding response (% of control), % at 10 µM. 1.4% of 290,000 active. AID 1529;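 active means binding response more than 3 SD above or below the average of its plate-row segment, actives on both sides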;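 further: Alexa488 bead fluorescence after subtracting the streptavidin-only scavenger bead signal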
* marks the source's active call; other numbers are inactive results; nt = no result given; [ ] = dose if it differs, or a comment. In the library only some 3.2% were active in any assay of this set; here they are far more common.

SMILES	MEKK2 WT-MEK5	Apaf-1 inh	UBC13 inh	MEKK2mut PB1 HTS	Pemphigus Ab inh	MEKK3 PB1 HTS
COc1ccc(-c2nc3ccccc3nc2-c2ccc(OC)c(OC)c2)cc1OC	106	12	14	5	146	107
C/C=C/C(=O)Nc1cccc(C2=NOC3(C2)C[C@H](C(N)=O)N(C(=O)c2ccccc2C(=O)c2ccccc2)C3)c1 (stereo partly drawn)	95	7	52*	-6	nt	75
CC1(C2CC2)NC(=O)N(CC(=O)NCc2ccc(Cl)cc2Cl)C1=O (stereo not drawn)	nt	10	8	nt	nt	nt
CCc1cc(=O)n2c([nH]c3ccccc32)c1C#N	0.0*	15	-7	3	95	101
CS(=O)(=O)Nc1cccc(C2=NN(S(C)(=O)=O)C(c3ccccc3)C2)c1 (stereo not drawn)	23*	6	3	37	112	104
C1=C(c2ccccc2)Nc2ncnn2C1c1ccccc1 (stereo not drawn)	102	-3	17	3	69*	102
O=C(COC(=O)CNC(=O)C1CCCCC1)NCc1ccc(Cl)cc1	nt	16	-7	nt	101	nt
CN(C(=O)Nc1ccccc1)C1CCCc2ccccc21 (stereo not drawn)	103	1	4	1	114	102
N#CCCn1cc(/C=C2\NC(=S)N(c3ccccc3)C2=O)c(-c2ccc(F)cc2)n1	88	2	7	-2	1.1*	103
Cc1ccc(/C=C2\C(=N)N3N=C(CC(=O)N4CCOCC4)SC3=NC2=O)o1	104	-9	-13	4	135	101
O=C(CSc1nc(-c2ccccc2Cl)ns1)NCc1ccc2c(c1)OCO2	104	2	6	5	75*	101
COc1ccc(C(=O)N[C@H](C(=O)OCCCOC(=O)[C@@H](NC(=O)c2ccc(OC)cc2)C(C)C)C(C)C)cc1	nt	nt	nt	nt	105	nt
CC1CCCN(S(=O)(=O)c2ccc(S(=O)(=O)N3CCC4(CC3)OCCO4)cc2)C1 (stereo not drawn)	102	-3	4	1	68*	103
CCOc1ccccc1N1CCN(CC(O)COC2CCCc3ccccc32)CC1 (stereo not drawn)	108	20	4	2	-39*	104
O=C(OCN1C(=O)c2ccccc2C1=O)c1cccc(OC(F)F)c1	103	3	5	8	104	105
CN(c1ccccc1C(=O)NC1CCCCC1)S(=O)(=O)c1ccccc1	100	-5	-1	3	nt	102
COc1cc(C2Nc3cccc4cccc(c34)N2)cc(OC)c1OC(C)=O	nt	41*	-57	nt	76	nt
N#Cc1c(N)n(-c2ccc(O)cc2)c2nc3ccccc3nc12	105	7	-8	2	100	107
O=c1c2ccccc2c2ccccc2c(=O)n1Nc1ccccc1	nt	nt	nt	nt	106	nt
O=C(NCc1ccc2c(c1)OCO2)c1nc(Cn2cc(Br)cn2)no1	97	1	4	-3	99	95
COc1ccc(CCNC(=S)N2CCC(C(=O)c3ccc(F)cc3)CC2)cc1OC	92	-7	4	-2	100	83
COC(=O)c1ccc(NC(=O)c2cc(-c3ccccn3)nc3ccccc23)cc1	103	-11	-11	2	4.9*	105
CCCc1cc(=O)oc2cc(OCC(=O)NCC(O)c3ccccc3)ccc12 (stereo not drawn)	100	6	2	3	0.7*	104
CC1CCN(S(=O)(=O)c2ccc3c(c2)c(=O)c(C(=O)NCc2cccs2)cn3C)CC1	nt	5	8	-8	83*	101
O=C(N/N=C/c1cn[nH]c1-c1ccc(Cl)cc1)c1ccc([N+](=O)[O-])cc1	90	19	-20	5	89	107
SMILES	MEKK2 WT-MEK5	Apaf-1 inh	UBC13 inh	MEKK2mut PB1 HTS	Pemphigus Ab inh	MEKK3 PB1 HTS
O=C1C2=C(c3ccccc31)[N+](=O)C1CCCCC1N2[O-] (stereo not drawn)	98	54*	-34	9	nt	100
O=C(O)COc1ccc(/C=N/NC(=O)c2ccc(-c3csc(Nc4ccc(Cl)cc4)n3)cc2)cc1	73	nt	nt	-7	31*	60*[inhibitor]
O=S(=O)(NC1CCCC1)c1ccc(S(=O)(=O)NC2CCCC2)cc1	90	-14	11	-2	81	93
COc1ccc(NC(=O)CCCCCN2C(=O)c3cccc([N+](=O)[O-])c3C2=O)c(OC)c1	98	41*	-1	7	121	100
COc1ccc(-c2[nH]c(-c3ccc(Cl)cc3)nc2SCC(=O)Nc2nccs2)cc1	104	6	-12	11	73*	113
Clc1ccc2nc(CSc3nnc(-c4c[nH]c5ccccc45)o3)cn2c1	nt	nt	nt	nt	42*	nt
CS(=O)(=O)N1CCN(c2ccc([N+](=O)[O-])c(NCc3cccnc3)c2)CC1	103	1	-18	2	25*	102
O=C(COC(=O)c1c(F)cccc1F)Nc1cccc(S(=O)(=O)N2CCCCC2)c1	nt	nt	nt	nt	94	nt
S=C(Nc1cccc2ccccc12)Nc1cccc2ccccc12	nt	nt	nt	nt	106	nt
O=C1OC(=O)c2cc([N+](=O)[O-])ccc21	nt	4	5	nt	104	nt
COc1cc(Cl)c(C)cc1NC(=O)CC1CCCC1	103	6	4	2	121	105
CCOc1cc(C(=O)Nc2ccc(S(=O)(=O)NC3=NCCCCC3)cc2)cc(Br)c1OC	nt	20	11	nt	105	nt
NNC(=O)c1cc2cc(OC(F)(F)F)ccc2[nH]1	102	8	-7	-1	115	102
COc1ccc(N(CC(=O)Nc2ccc(F)c(Cl)c2)S(=O)(=O)c2c(C)noc2C)cc1	103	26	2	-3	6.0*	97
Cc1ccc(NC(=O)NCc2ccc3[nH]c(C)cc3c2)cc1	95	-8	-11	-8	87*	100
Cc1ccc2sc(N(CCCN(C)C)C(=O)CCS(=O)(=O)c3ccccc3)nc2c1C	151*	25	11	16	120	107
Cc1ccc(C(=O)N=c2sccn2C)o1	100	-2	-14	3	105	102
CCOC(=O)CN1C(=O)/C(=C/c2ccccc2Br)Oc2ccccc21	98	3	34	0	-3.0*	101
COC(=O)c1c(C)nc(C)c(C(=O)OC)c1-c1cccs1	93	-12	14	64*	118	87
COC(=O)C(C(=O)OC)c1ccc(NC(=O)c2cccc(Cl)c2)cc1	98	-27	5	-1	85*	100
O=C(Nc1nc2cc3c(cc2s1)OCCO3)c1ccc(N2C(=O)CCC2=O)cc1	96	-19	18	-1	81*	97
O=C(CSc1nc(-c2ccc(F)cc2)cs1)Nc1ccccn1	93	-7	6	-2	44*	91
Clc1ccc(-c2nnc3sc(Cc4cccs4)nn23)cc1	105	58*	6	17	105	111
CC(=O)c1cccc(NC(=S)Nc2cccc3ccccc23)c1	108	81*	-31	8	nt	104
c1cncc(Nc2nc(-c3ccncc3)cs2)c1	101	-8	14	8	103	96
